# High-throughput results from PubChem BioAssay.
# Sampled rows, rich in hits. Any-hit rate of the full collection: about 1.5%.
# C8 TRAIL sens = sensitizes caspase-8 expressing cells to TRAIL; 1% of 360,000 active; NB7+C8 cells + TRAIL, ATPlite viability luminescence; inhibition (viability loss, TRAIL sensitization), % at 10 µM; AID 624354;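 active = compounds causing at least 50% loss of cell viability in the single-dose screen, relative to plate controls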
# FLuc act counter = affects firefly luciferase, flagging false hits in luciferase stimulation screens. ATPlite luciferase biochemical, luminescence, 10 min; 0 = ATP-free wells, 1 = DMSO control. AID 1027. P08659. 200,000 tested, under 10 active. activation factor at 10 µM;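 active = luciferase activation factor, scaled between plate controls, of at least 2 with compound at 10 µM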
# Target sequence (P08659 whole entry, looked up): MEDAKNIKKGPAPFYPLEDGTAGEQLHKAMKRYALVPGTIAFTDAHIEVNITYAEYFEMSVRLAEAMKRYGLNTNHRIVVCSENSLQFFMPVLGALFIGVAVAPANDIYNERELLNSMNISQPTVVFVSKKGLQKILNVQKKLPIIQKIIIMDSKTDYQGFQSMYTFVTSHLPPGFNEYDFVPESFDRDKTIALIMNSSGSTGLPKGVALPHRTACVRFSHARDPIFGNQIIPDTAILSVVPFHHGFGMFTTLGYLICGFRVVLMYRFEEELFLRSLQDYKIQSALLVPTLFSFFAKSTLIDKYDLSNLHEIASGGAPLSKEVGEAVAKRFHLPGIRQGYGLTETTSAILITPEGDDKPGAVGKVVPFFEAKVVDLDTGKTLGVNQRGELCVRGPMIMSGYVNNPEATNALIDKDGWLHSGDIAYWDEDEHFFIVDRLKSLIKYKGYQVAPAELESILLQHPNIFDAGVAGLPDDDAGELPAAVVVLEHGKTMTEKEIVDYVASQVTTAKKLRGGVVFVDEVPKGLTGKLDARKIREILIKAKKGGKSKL
#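 Material: Luciferase/luciferin reagent mix | Doses: Test compounds dosed from 2 mM stocks in 100% DMSO | Timing: 10 min incubation after luciferase reagent addition, room temperature | Measured by: Luminescence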
# PPC-1+TRAIL kill = PPC-1 cancer cell killing with TRAIL present; PPC-1 cells + TRAIL, ATPLite viability luminescence; cell killing (% activity), % at 4 µM or 5 µM; 0.41% of 220,000 active;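 active = cell killing above 50% in the first pass at 4 µM, then a duplicate retest at 5 µM averaging 50% or more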;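 also: plate controls were cells with TRAIL plus DMSO for no effect and medium-only wells lacking cells for full effect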
# FLuc inhib CS = counter-screen for luciferase assay inhibitors: firefly luciferase inhibition; ATPLite firefly luciferase biochemical luminescence, 10 min; inhibition, % at 10 µM; 1.5% of 200,000 active; AID 1006;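 active = inhibition above about 50% when tested at 10 µM, limit read from the data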
# * hit, by the source's call; . = no result shown; ! = a repeat was not active.
SMILES,C8 TRAIL sens,FLuc act counter,PPC-1+TRAIL kill,FLuc inhib CS
O=C(CSc1nnc(NC(=O)c2ccc(F)cc2)s1)NCc1ccco1,56.4*,.,.,.
Nc1nc(N)c2nc(-c3ccccc3)c(N)nc2n1,78.6*,1,21.5,-1.3
CCOC(=O)c1ccc(N2C(=O)C3CC=CCC3C2=O)cc1 (centres undefined),-8.5,1,20.3,-2.4
CCNC(=S)NNC(=O)c1cc(-c2cccc(OC)c2)nc2ccccc12,21.2,0.2,50.8*,83.2*
NC(=O)C1CCN(C(=O)COc2ccc3c(c2)oc(=O)c2ccccc23)CC1,-8.1,.,.,.
O=C1/C(=C/c2cccnc2)CCC/C1=C\c1cccnc1,.,1,81.7*,3.3
O=C(/C(C=Nc1cccc(C(F)(F)F)c1)=C(/O)c1ccco1)C(F)(F)F,-3.8,0.8,5.2,24.1
O=C(Nc1ccncc1)c1ccc2c(c1)OCCO2,30.1,0.8,13.3,24.5
CSc1cccc(CN2CCC(CO)(Cc3cccc(C(F)(F)F)c3)CC2)c1,-4.7,1,16.9,3.3
O=C(Nc1ccc(NC(=O)C2CC2)nc1)c1ccccn1,40.1,0.4,2.2,62.1*
Cc1cc(C)c(S(=O)(=O)N2CCN(C(=O)C3CC3)CC2)c(C)c1,-2.4,.,.,.
Oc1ccc(-c2csc(-c3cccnc3)n2)c(O)c1,23.7,0.5,1.3,53.4*
CCOc1cc(CNC(C)(C)C)ccc1OCC(=O)Nc1cccc(C(F)(F)F)c1,3.2,1.1,6.6,-9.7
CC(=O)c1c(C)[nH]c(=S)c(C#N)c1-c1ccc(Cl)cc1,12.4,.,-6.7,.
Cc1ccc(-c2nn(-c3ccccc3)cc2NC(=O)CCl)cc1,56.4*,0.9,28.5,5.8
O=C(ONC1=NCCCCC1)c1ccc(Cl)cc1,83.3*,1.1,-2.2,-5.1
Cc1cc(/C=N/NC(=O)C(=O)NCc2ccccn2)c(C)n1-c1ccccc1,32.9,0.4,14.1,58.4*
Cc1cc(C(=O)COC(=O)c2ccc[nH]c2=O)c(C)n1-c1ccccc1F,58.6*,.,41.7,.
COc1ccc(C)cc1NC(=O)C(c1ccccc1)N1CCN(CC(=O)N2CCCC2)CC1 (centres undefined),7.0,.,.,.
CCCCN(C(=O)CCC(=O)Nc1cc(C)on1)C(C(=O)NC(C)(C)C)c1cccc(OC)c1OC (centres undefined),-6.5,1.1,6.2,-9.9
COc1ccccc1C(=O)O/N=C(\N)c1ccccc1Cl,8.0,1,12.5,-1.4
Cc1nn2c(-c3ccc(F)cc3)ccnc2c1Br,-1.8,.,.,.
Cc1ccc2oc(C(=O)Nc3nonc3C)c(C)c2c1,7.6,.,.,.
COc1cccc(/C=N/Nc2nn3cnnc3c3ccccc23)c1,63.8*,0.3,37.3,70.7*
Clc1nccnc1N/N=C/c1ccc(Br)cc1,-0.6,.,.,.
SMILES,C8 TRAIL sens,FLuc act counter,PPC-1+TRAIL kill,FLuc inhib CS
O=C(c1cc(-c2ccc(F)cc2)on1)N1CCCc2ccccc21,2.4,0.7,-1.3,29.7
COc1ccc(/C=C/C(=O)NC(=S)Nc2ccccn2)cc1,50.8*,.,.,.
CC(C)(C)NC(=O)C(c1ccncc1)n1c(-c2ccc(C(F)(F)F)cc2)nc2ccccc21 (centres undefined),79.5*,.,.,.
CC(C)C(=O)Nc1ccc(NC(=O)c2ccccn2)cn1,48.3*,0.3,19.7,66.8*
O=C(NC(=S)Nc1ccc2c(c1)OCCO2)c1ccccc1,27.4,0.3,11.2,68.3*
CC(C)Cn1c(/C=C/c2ccccc2)nc2ccccc21,46.4,0.4,4.2,58.4*
COc1cc2[nH]c(C(=O)Nc3ccc(F)cc3)cc2c(OC)c1OC,29.6,.,.,.
Cc1ccc(/C=N/Nc2nncc(-c3ccccc3)n2)o1,2.7,0.9,-1.4,9.2
CN(C)S(=O)(=O)c1cccc(C(=O)OCC(=O)NC2CCCc3ccccc32)c1 (centres undefined),-4.6,0.4,-3.1,56.9*
COc1ccc(C(=O)O/N=C(\N)c2ccc(OC)c(OC)c2)c(OC)c1,17.4,.,.,.
CSc1ccc(/C=N/NC(=O)c2cc(O)cc(O)c2)cc1,46.5,0.3,21.5,73.5*
CC(C)COc1cccc(C(=O)NNC(=O)C2COc3ccccc3O2)c1 (centres undefined),3.7,.,.,.
Nc1ccc(/C=C/C(=O)c2cccs2)cc1,-0.8,0.2,21.3,76.9*
CC(NC(=O)COc1ccccc1)C(=O)NCc1ccc(S(N)(=O)=O)cc1 (centres undefined),-2.7,.,.,.
CCOC(=O)Cc1csc(NC(=O)/C=C\c2ccccc2Cl)n1,41.5,0.4,35.0,55.6*
Clc1cccc(CN2CCc3c([nH]c4ccccc34)C2)c1,20.0,.,.,.
COc1cccc(NC(=O)c2ccccc2)c1,13.2,.,.,.
COc1cc2c(cc1OC)C(C1C(=O)CC(C)(C)CC1=O)N(C(=O)CCl)CC2 (centres undefined),-10.8,1.1,11.5,-5.5
CN=c1scc(C)n1/N=C/c1ccc(O)cc1,38.8,0.5,40.9,54.0*
CCOC(=O)c1cnc2c(N=Nc3cccc(Cl)c3)c(N)nn2c1N,.,0.9,16.8,7.4
Nc1ncnc(NC2CCS(=O)(=O)C2)c1[N+](=O)[O-] (centres undefined),1.6,.,6.3,.
Cc1ccccc1CN1C(=O)c2ccccc2C1c1nnnn1Cc1ccccc1 (centres undefined),-7.5,.,.,.
NNc1nc2sc3c(c2c(=O)n1Cc1ccccc1)CCC3,-1.9,.,-5.8,.
COc1ccc(NC(=O)c2cc3ccccn3n2)cc1,1.0,0.2,48.4,80.5*
Cc1ccc2nc(-c3ccc(NC(=O)COCC(=O)O)cc3)sc2c1,23.5,.,32.3,.
SMILES,C8 TRAIL sens,FLuc act counter,PPC-1+TRAIL kill,FLuc inhib CS
CCOc1cc(C=NNC(=O)N(c2ccccc2)c2ccccc2)ccc1O,62.6*,.,.,.
COc1ccc2[nH]c3c(c2c1)CCn1c-3nc2sc(C(=O)Nc3ccccc3)c(C)c2c1=O,.,1,25.0,-4.6
CCOC(=O)N1CCN(CC(=O)Nc2nc3ccccc3s2)CC1,-22.5,.,.,.
Cc1cc(C(=O)Nc2sc3c(c2C#N)CCC3)no1,50.9*,0.3,24.2,65.9*
C=CCN=c1scc(-c2ccccc2)n1/N=C/c1ccccn1,53.3*!,0.6,30.0,44.7
CCc1ccc(/C=C/C(=O)C2C(=O)c3ccccc3C2=O)cc1,91.4*,0,23.6,96.3*
COc1ccc(/C=N/n2c(C)nc3ccccc3c2=O)cc1OC,15.5,.,.,.
C/C(=N\NC(=O)c1cc(C(C)C)[nH]n1)c1ccco1,42.4,0.2,44.0,79.0*
CCN1CCN(C2=C(NS(=O)(=O)c3ccccc3)C(=O)c3ccccc3C2=O)CC1,61.4*,.,.,.
O=C(Nc1ccccc1)c1cc2ccccc2o1,55.8*,0.3,31.8,74.0*
COc1ccccc1-c1cc(C(=O)Nc2cccnc2)no1,43.3,0.4,46.3,62.1*
Cn1c(-c2ccc(Br)o2)nc2ccccc21,52.0*,0.2,10.2,82.7*
Nn1c(SCc2cc([N+](=O)[O-])cc3c2OCOC3)nnc1-c1ccccn1,7.5,.,3.7,.
CCOC(=O)c1sc(N(Cc2ccccc2)C(=O)CCl)nc1C,86.7*,.,.,.
COc1cccc(-c2nc(-c3ccncc3)no2)c1,14.9,.,.,.
COCCCNC(=S)NNC(=O)c1ccccn1,3.9,1,0.2,0.9
Cc1cc(-c2ccccc2)nc(N/N=C/c2cccnc2)n1,38.8,0.3,37.7,74.1*
COC(=O)N/N=C/c1cc(C)n(-c2ccccc2)c1C,9.3,0.5,9.1,52.3*
Cc1ccc(CNC(=O)CN2C(=O)C3(OCCCO3)c3ccccc32)cc1,9.4,1,17.5,-3.2
CCCCN(CC)CCCNC(=O)C1c2ccccc2C(=O)N(C)C1c1cn(C)c2ccccc12 (centres undefined),61.4*,1,-8.4,-3.4
